From the array DNA melting data of Ke et al. (doi:10.1101/2024.01.08.574731)

Columns and labels:
[1] = folding enthalpy; higher = less favourable; fluorescence melt of hairpins on a sequencing array, two-state fit; conditions: sodium 0.088 M
How it was run: (§1)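 Melting temperature and folding enthalpy were obtained by bootstrapped two-state fitting. Fits used Cy3 fluorescence of library hairpins with annealed Cy3 and quencher oligos on a sequenced MiSeq flow cell, imaged in 50 mM Na-HEPES pH 8.0, 25 mM NaCl in 2.5 °C steps up to 60 °C and normalised to pre-quench Cy3 and control constructs. Four replicates were combined by inverse-variance weighting, and fitted temperatures were raised by 9.35 °C to match UV melts.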

[2] = melting temperature; fluorescence melt of hairpins on a sequencing array, two-state fit, raised by 9.35 °C to match UV melts; conditions: sodium 0.088 M
How it was run: as §1

Row | Sequence | folding enthalpy [1] [kcal/mol] | Tm [2] [°C]
1 | GATCCACGACTGGATC ((((((....)))))) | -31.4 | 48.8
2 | ATAACGAAAGTTAT (((((....))))) | -15.2 | 46.3
3 | GTCACCGAAAGGTTGGAC ((((((....)))..))) | -14.8 | 31.1
4 | TCTACGAAAGTAGA (((((....))))) | -16.4 | 47.8
5 | GCGAGAACTCGC ((((....)))) | -27.4 | 54.9
6 | GCGTAACGAAAGTTCCGC (((.(((....))).))) | -33.4 | 52.7
7 | GGATACGAAAGTAACTCC ((((((....)))..))) | -16 | 30.6
8 | GGCGCCGAAAGGCTCGCC ((((((....)))..))) | -19.1 | 54.5
9 | GGATGAGGAAACTTGTCC (((..((....))..))) | -24.4 | 31.1
10 | GATCTATGTTTAGATC ((((((....)))))) | -32.9 | 43.9
11 | GCTCGGGGAAACCCAAGC (((.(((....))).))) | -17.8 | 45.3
12 | GGGGGGGGAAACTCCCCC (((((.(....).))))) | -20.3 | 64.3
13 | GGGACAGGAAACTATCCC ((((.((....)).)))) | -29.4 | 35.4
14 | GGCGCTGGAAACAGCGTC (.(((((....))))).) | -23 | 65.9
15 | CGGCCGGAAACGGGACCG ((((((....)))..))) | -25.5 | 47.8
16 | GATGTTGAAAAACATC ((((((....)))))) | -35.7 | 51.6
17 | GATCTGGTACAGATC ((((((...)))))) | -41.3 | 60.8
18 | GCGACGCGAAAGCCGCGC (((..((....))..))) | -23.6 | 67.1
19 | GATGACGAAAGTCCTATC ((((((....)))..))) | -9.62 | 24
20 | GATCCCTCATGGGATC ((((((....)))))) | -37 | 62.6
21 | GCAGTGTCGAAAGACTGC (((..(((....)))))) | -23 | 48.3
22 | GCGATACTTCGC ((((....)))) | -25.9 | 52.7
23 | GATCTACGAAAGTATATC (((.(((....))).))) | -22.4 | 32.5
24 | CGCGGATGACTCCGCG ((((((....)))))) | -43.1 | 66.7

Row | Sequence | folding enthalpy [1] [kcal/mol] | Tm [2] [°C]
25 | GATCACAACCGTGATC ((((((....)))))) | -39.2 | 57.2
26 | GCTGCTACGAAAGTAAGC (((..(((....)))))) | -17.1 | 41.5
27 | GATCCGCCACCGGATC ((((((....)))))) | -34.3 | 56.4
28 | GCCCGAGCGAAAGCTGGC (((..(((....)))))) | -16.1 | 50.9
29 | GGACGCGGAAACGCGTTC (.(((((....))))).) | -16.6 | 62.2
30 | GAACGCGAAAGCGCCTTC ((((((....)))..))) | -11.1 | 35.8
31 | GATCGGGACTCCGATC ((((((....)))))) | -39.7 | 61
32 | GAAGTCGGAAACAACTTC (((((.(....).))))) | -27.2 | 33.4
33 | GTCATCGAAAGATGAC ((((((....)))))) | -31.2 | 66.2
34 | GCTAGTCGAAAGACAAGC (((.(((....))).))) | -34.7 | 51.8
35 | GGCAGTACGAAAGTAGCC (((..(((....)))))) | -21.6 | 44.9
36 | GCGATCTTCGC ((((...)))) | -19.4 | 51.9
37 | GGAAGAGGAAACCCTTCC (((((.(....).))))) | -30.7 | 37.8
38 | GCGTGGGGAAACCCGTGC ((..(((....)))..)) | -26.1 | 46.2
39 | GCCTTTTCGAAAGAAGGC (((..(((....)))))) | -30.4 | 42.7
40 | GCCCGCGAAAGCGATGGC ((((((....)))..))) | -19.8 | 62
41 | GTTAGCGGAAACGCTAAC (((((((....))))))) | -42.7 | 66.7
42 | GTCTCCGAAAGGAGGGAC ((((((....)))..))) | -9.56 | 41.7
43 | GTAGTGCGAAAGCAGTAC (((.(((....))).))) | -31.2 | 58.2
44 | GTACAACGAAAGTTTTAC (((.(((....))).))) | -18.6 | 36.7
45 | GCCTTTCCGAAAGGAGGC (((..(((....)))))) | -19.9 | 44.6
46 | GATCGGGTGGCCGATC ((((((....)))))) | -40.4 | 57
47 | GAAGACGGAAACGTCTTC (((((((....))))))) | -41.5 | 64.5
48 | GCGGCCGAAAGGCGTCGC ((((((....)))..))) | -17.4 | 59.3

Row | Sequence | folding enthalpy [1] [kcal/mol] | Tm [2] [°C]
49 | GCTTACCGAAAGGTAGC (((.(((....)))))) | -19.8 | 53
50 | GCCAAGCGAAAGCATCGC ((.(.((....)).).)) | -6.8 | 31.2
51 | GCCCCGCGAAAGCGTCGC ((..(((....)))..)) | -8.15 | 28.8
52 | GAGGTCCGAAAGGATCTC (((.(((....))).))) | -37.9 | 59.6
53 | GCTCTGCGAAAGCCGGGC ((.(.((....)).).)) | -20.1 | 41.7
54 | GTTAACGAAAGTTGAAC ((((((....))).))) | -12.8 | 28.2
55 | CGCGGAAGATCCGCG ((((((...)))))) | -26.5 | 69.1
56 | GATCTCGTCTGAGATC ((((((....)))))) | -41.8 | 55.3
57 | GTGCGAGAAATCGCAC ((((((....)))))) | -28 | 68.2
58 | GATCACGTTGGTGATC ((((((....)))))) | -37 | 58.2
59 | GCACAGCGAAAGCTACGC ((..(((....)))..)) | -16.7 | 42
60 | GCGAATAGTCGC ((((....)))) | -17.4 | 44.7
61 | GCGTAGCGAAAGCACCGC (((..((....))..))) | -10.6 | 47.8
62 | GGGATCGAAAGATGTCCC ((((((....)))..))) | -17.3 | 35.9
63 | GAACGGGGAAACCCGTCC (.(((((....))))).) | -11.7 | 42.5
64 | GATGGGCGAAAGCCAATC (((.(((....))).))) | -23.9 | 51.2
65 | GCAGGTGGAAACACCTAC (.(((((....))))).) | -15.4 | 39.3
66 | GCCGCGTCGAAAGACGGC (((..(((....)))))) | -9.58 | 56.9
67 | GCCAACGGAAACGTTAGC ((.((((....)))).)) | -23.6 | 40
68 | GTCCTTGGAAACAAAGAC (((.(((....))).))) | -13.3 | 30.4
69 | GGACCACGAAAGTGATCC (((.(((....))).))) | -29.1 | 51.5
70 | GATCTTGGGGAAGATC ((((((....)))))) | -29.1 | 40.8
71 | GAGAGCGAAAGCTCACTC ((((((....)))..))) | -12 | 55.5
72 | GCCTTCCGAAAGGACGGC (((.(((....))).))) | -41.6 | 57.3

Row | Sequence | folding enthalpy [1] [kcal/mol] | Tm [2] [°C]
73 | GCGTCTTGACGC ((((....)))) | -34.4 | 69.1
74 | GTTGCAGGAAACCACAAC ((((..(....)..)))) | -18.2 | 27.4
75 | GCGTATCGACGC ((((....)))) | -18.9 | 52.6
76 | GCCTCTCGAAAGAGGGC (((.(((....)))))) | -30.6 | 54.4
77 | GGCTATGGAAACGTAGTC (.(((.(....).))).) | -18.6 | 32.3
78 | GTCTTCGAAAGAATGAC ((((((....))).))) | -25 | 37.9
79 | GTACGAGGAAACTCGCAC ((.((((....)))).)) | -19.8 | 42.4
80 | GGTCAGGGAAACCCAACC (((..((....))..))) | -9.32 | 29
81 | GGTCGACCGAAAGGTACC (((..(((....)))))) | -14 | 31.8
82 | GATCCCAGTCGGGATC ((((((....)))))) | -33.4 | 61.3
83 | GCTCGGGGAAACCCGGGC ((.((((....)))).)) | -34.6 | 59.2
84 | GCATACGAAAGTAATGC ((((((....))).))) | -35.4 | 50.1
85 | GTGCCTCGAAAGAGACAC (((.(((....))).))) | -42.5 | 52.6
86 | GATCATCAGATGATC ((((((...)))))) | -35.1 | 44.5
87 | GTCGATGCGAAAGCAGAC (((..(((....)))))) | -16.1 | 46
88 | GGCTAACGAAAGTTGCC (((.(((....)))))) | -30 | 54
89 | GCGCAGCGAAAGCCCCGC (((..((....))..))) | -5.72 | 36.4
90 | GCATGACGAAAGTCTGC (((.(((....)))))) | -29 | 53.9
91 | GCGAGGCGAAAGCCCGGC ((..(((....)))..)) | -10.5 | 63.8
92 | GCGGCCCGCCGC ((((....)))) | -16.9 | 68.7
93 | GCGAGCGGAAACACTCGC (((((.(....).))))) | -48.3 | 56.2
